Results: the array DNA melting data of Ke et al. (doi:10.1101/2024.01.08.574731)

What was measured:
[1] = folding enthalpy; higher = less favourable; fluorescence melt of hairpins on a sequencing array, two-state fit; conditions: sodium 0.088 M
In short: (§1)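 In 50 mM Na-HEPES pH 8.0 containing 25 mM NaCl, hairpins from the library on a sequenced MiSeq flow cell were imaged for Cy3 fluorescence at 2.5 °C steps up to 60 °C, with Cy3 and quencher oligos annealed. After normalisation to pre-quench Cy3 and to control constructs, two-state fits with bootstrapping gave melting temperature and folding enthalpy. Four replicates were combined by inverse-variance weighting, and fitted temperatures were shifted up by 9.35 °C to match UV melts.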

[2] = melting temperature; fluorescence melt of hairpins on a sequencing array, two-state fit, raised by 9.35 °C to match UV melts; conditions: sodium 0.088 M
In short: as §1

Row | Sequence | folding enthalpy [1] | Tm [2]
1 | GACACGGGAAACCGCGTC (((.(((....))).))) | -47.8 kcal/mol | 50.9 °C
2 | GACACTACGAAAGTAGTC (((..(((....)))))) | -10.3 kcal/mol | 32.4 °C
3 | GACACTGAAAAGTGTC ((((((....)))))) | -34.5 kcal/mol | 58.6 °C
4 | GACAGACCGAAAGGTGTC (((..(((....)))))) | -19.5 kcal/mol | 44.3 °C
5 | GACAGACGAAAGTCGTC (((.(((....)))))) | -17.8 kcal/mol | 53 °C
6 | GACAGCCGAAAGGCGGTC (((.(((....))).))) | -20.1 kcal/mol | 67 °C
7 | GACAGCCGAAAGGCGTC (((.(((....)))))) | -12.7 kcal/mol | 60 °C
8 | GACAGCGAAAGCTCGGTC ((((((....)))..))) | -10.6 kcal/mol | 46.8 °C
9 | GACAGCGAAAGCTCGTC ((((((....))).))) | -19.6 kcal/mol | 50.5 °C
10 | GACAGCGAAAGCTCTGTC ((((((....)))..))) | -15.2 kcal/mol | 39.6 °C
11 | GACAGCGAAAGCTGAGTC ((((((....)))..))) | -8.14 kcal/mol | 39.2 °C
12 | GACAGCGAAAGCTGGGTC ((((((....)))..))) | -12.4 kcal/mol | 62 °C
13 | GACAGCGAAAGCTGTGTC ((((((....)))..))) | -10.8 kcal/mol | 56.9 °C
14 | GACAGCGAAAGCTTCGTC ((((((....)))..))) | -13 kcal/mol | 43.9 °C
15 | GACAGGACGAAAGTCGTC (((..(((....)))))) | -16.7 kcal/mol | 42.6 °C
16 | GACAGGCGAAAGCCGGTC (((.(((....))).))) | -25.9 kcal/mol | 67.1 °C
17 | GACAGGGCGAAAGCCGTC (((..(((....)))))) | -14.1 kcal/mol | 49.6 °C
18 | GACAGTCCGAAAGGAGTC (((..(((....)))))) | -17 kcal/mol | 30.3 °C
19 | GACAGTGCGAAAGCAGTC (((..(((....)))))) | -13.3 kcal/mol | 40.5 °C
20 | GACAGTGGAAACACCGTC (((.(((....))).))) | -24.8 kcal/mol | 39.6 °C
21 | GACAGTGGAAACGTTGTC ((((..(....)..)))) | -20.9 kcal/mol | 36.2 °C
22 | GACATACGAAAGTACGTC (((.(((....))).))) | -27 kcal/mol | 42.5 °C
23 | GACATGCGAAAGCACGTC (((.(((....))).))) | -26.3 kcal/mol | 52.4 °C

Row | Sequence | folding enthalpy [1] | Tm [2]
24 | GACATGGGAAACCACGTC (((.(((....))).))) | -26.7 kcal/mol | 38.8 °C
25 | GACATGGGAAACCGTGTC ((((.((....)).)))) | -30.9 kcal/mol | 52.1 °C
26 | GACATTCCGAAAGGAGTC (((..(((....)))))) | -12.3 kcal/mol | 28.6 °C
27 | GACATTGGAAACAATGTC (((((((....))))))) | -44.1 kcal/mol | 56.6 °C
28 | GACCAAGAAATTGGTC ((((((....)))))) | -25.9 kcal/mol | 54.4 °C
29 | GACCACCGAAAGGTGTC (((.(((....)))))) | -12.7 kcal/mol | 47.5 °C
30 | GACCACGAAAGTGAGGTC ((((((....)))..))) | -22.8 kcal/mol | 48.3 °C
31 | GACCACGAAAGTGCTGTC ((((((....)))..))) | -17.2 kcal/mol | 34 °C
32 | GACCACGAAAGTGGGGTC ((((((....)))..))) | -13.2 kcal/mol | 61.2 °C
33 | GACCACGAAAGTGTGGTC ((((((....)))..))) | -41 kcal/mol | 55.2 °C
34 | GACCACGAAAGTGTGTC ((((((....))).))) | -27.3 kcal/mol | 52.9 °C
35 | GACCACGGAAACGTAGCC (.(.(((....))).).) | -9.48 kcal/mol | 23.6 °C
36 | GACCACGGAAACGTAGTC (((.(((....))).))) | -22.6 kcal/mol | 37 °C
37 | GACCACGGAAACGTGATC ((.((((....)))).)) | -19.9 kcal/mol | 43.3 °C
38 | GACCAGACGAAAGTCGTC (((..(((....)))))) | -12.5 kcal/mol | 31.7 °C
39 | GACCAGCCGAAAGGCGTC (((..(((....)))))) | -7.85 kcal/mol | 34.5 °C
40 | GACCAGGGAAACCCAGTC (((..((....))..))) | -18.4 kcal/mol | 29.1 °C
41 | GACCAGGGAAACCTGATC ((.((((....)))).)) | -22.3 kcal/mol | 34.8 °C
42 | GACCATACGAAAGTAGTC (((..(((....)))))) | -9.93 kcal/mol | 25.7 °C
43 | GACCATGGAAACATAGTC (((.(((....))).))) | -19.8 kcal/mol | 30.8 °C
44 | GACCATGGAAACGTGGTC (((((.(....).))))) | -42.7 kcal/mol | 52.6 °C
45 | GACCCAGGAAACCAGGTC ((((..(....)..)))) | -24.3 kcal/mol | 34 °C
46 | GACCCAGGAAACTGGGCC (.(((((....))))).) | -16.5 kcal/mol | 47.9 °C

Row | Sequence | folding enthalpy [1] | Tm [2]
47 | GACCCCCGAAAGGGAGTC (((.(((....))).))) | -28.8 kcal/mol | 54 °C
48 | GACCCCGAAAGGGAGGTC ((((((....)))..))) | -21.8 kcal/mol | 49.4 °C
49 | GACCCCGAAAGGGAGTC ((((((....))).))) | -23 kcal/mol | 56.5 °C
50 | GACCCCGAAAGGGTGTC ((((((....))).))) | -26.6 kcal/mol | 57.6 °C
51 | GACCCTCCGAAAGGAGTC (((..(((....)))))) | -7.33 kcal/mol | 23.4 °C
52 | GACCCTGGAAACAGGGTC (((((((....))))))) | -36.9 kcal/mol | 67.7 °C
53 | GACCCTGGAAACGGGGTC (((((.(....).))))) | -40.3 kcal/mol | 57.6 °C
54 | GACCGAGCGAAAGCTGTC (((..(((....)))))) | -15.3 kcal/mol | 36.8 °C
55 | GACCGAGGAAACTCGATC ((.((((....)))).)) | -21.1 kcal/mol | 40.7 °C
56 | GACCGAGGAAACTCGGCC (.(((((....))))).) | -15.1 kcal/mol | 46.6 °C
57 | GACCGCCGAAAGGCTGTC (((.(((....))).))) | -20.6 kcal/mol | 55.5 °C
58 | GACCGCGAAAGCGAAGTC ((((((....)))..))) | -16.9 kcal/mol | 47.4 °C
59 | GACCGCGAAAGCGCAGTC ((((((....)))..))) | -16.3 kcal/mol | 38 °C
60 | GACCGCGGAAACACGGTC (((((.(....).))))) | -52 kcal/mol | 55.5 °C
61 | GACCGCGGAAACGTGGTC ((((.((....)).)))) | -44.8 kcal/mol | 62.8 °C
62 | GACCGGCGAAAGCCCGTC (((.(((....))).))) | -16.9 kcal/mol | 50.8 °C
63 | GACCGGCGAAAGCCGTC (((.(((....)))))) | -8.28 kcal/mol | 49.1 °C
64 | GACCGGGCGAAAGCCGTC (((..(((....)))))) | -10.3 kcal/mol | 40.4 °C
65 | GACCGGGGAAACCCAGTC (((.(((....))).))) | -23.6 kcal/mol | 42.8 °C
66 | GACCGGGGAAACCCGATC ((.((((....)))).)) | -19.9 kcal/mol | 44 °C
67 | GACCGGGGAAACCTGGTC ((((.((....)).)))) | -39.3 kcal/mol | 55.4 °C
68 | GACCGTGGAAACACGATC ((.((((....)))).)) | -19.1 kcal/mol | 43.1 °C
